Screens: PubChem BioAssay, Johns Hopkins Ion Channel Center
KCNK3 block: human KCNK3 channel inhibition, primary screen; O14649; CHO-KCNK3 thallium flux, FluxOR fluorescence; stronger effect = lower value; B-score at 10 µM; 340,000 compounds, 0.84% hits; AID 602410;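 active = B-score under library mean minus 4 SD, starting fluorescence ratio at most library mean plus 5 SD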;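 also: more negative B-score means stronger inhibition of thallium flux through KCNK3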
Target sequence (O14649 whole entry, looked up): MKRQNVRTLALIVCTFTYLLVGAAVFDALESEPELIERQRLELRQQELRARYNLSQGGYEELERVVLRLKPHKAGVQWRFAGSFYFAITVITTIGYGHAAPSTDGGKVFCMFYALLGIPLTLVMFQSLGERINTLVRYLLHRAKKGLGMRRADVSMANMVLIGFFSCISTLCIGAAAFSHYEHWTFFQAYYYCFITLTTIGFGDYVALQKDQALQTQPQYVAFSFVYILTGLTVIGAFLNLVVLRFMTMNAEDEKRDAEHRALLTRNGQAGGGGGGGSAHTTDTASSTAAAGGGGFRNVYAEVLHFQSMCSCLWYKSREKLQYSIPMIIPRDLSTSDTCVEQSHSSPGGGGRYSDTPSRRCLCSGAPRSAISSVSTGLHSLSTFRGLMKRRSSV
Kir21 inh: Kir2.1 (mouse) channel inhibition; HEK293-Kir2.1, FluxOR thallium flux fluorescence; stronger effect = lower value; 310,000 compounds, 0.85% hits; B-score at 10 µM; AID 1672; P35561;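 active = fluorescence ratio B-score at or below minus 3 SD of library scores, with starting-brightness B-score within 2 SD, cut at about -4.2 in these data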;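 also: channel flux triggered by added potassium and thallium sulfate stimulus; B-score of peak minus minimum fluorescence over baseline after thallium stimulus; more negative B-score means stronger Kir2.1 block with less thallium influx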
KCNQ1 act: human KCNQ1 channel potentiation or activation; CHO-K1 KCNQ1, thallium flux FluxOR fluorescence; stronger effect = higher value; B-score at 10 µM; 310,000 compounds, 0.35% hits; AID 2648;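 active = fluorescence ratio B-score, a plate-corrected score, at least three library SD, with initial intensity B-score within 5 SD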
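Test system: CHO-K1 cells stably expressing KCNQ1 / Medium: assay buffer / Also added: depolarizing K+/Tl+ stimulus, K2SO4 and Tl2SO4 each 12.5 mM in 5x stock / Incubation: 90 min dye loading and 20 min compound exposure, both at room temperature / Signal: thallium influx via FluxOR fluorescence, kinetic imaging / Evaluation: B score of baseline-normalized fluorescence ratio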
KCNQ1 inh: blocks the human KCNQ1 potassium channel; P51787; CHO-K1 KCNQ1, FluxOR thallium flux fluorescence; stronger effect = higher value; B-score at 10 µM; 310,000 compounds, 1.3% hits;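 active = compounds whose thallium flux B-score, printed positive for inhibition, exceeds three library SD while starting fluorescence stays within three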;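 also: channel opened by potassium depolarization with thallium stimulus after 20 min compound exposure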
KCNK9 block: inhibitors of human KCNK9 two-pore domain potassium channel; 310,000 compounds, 1.2% hits; B-score at 10 µM; Q9NPC2; AID 488922; HEK293 KCNK9, FluxOR thallium flux fluorescence; stronger effect = lower value;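 active = ratio B-score over 3 SD below the library mean, with starting fluorescence within 5 SD of its mean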;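 also: negative B-score means less thallium flux so channel inhibition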
Target sequence (Q9NPC2 whole entry, looked up, the tested form may be a part): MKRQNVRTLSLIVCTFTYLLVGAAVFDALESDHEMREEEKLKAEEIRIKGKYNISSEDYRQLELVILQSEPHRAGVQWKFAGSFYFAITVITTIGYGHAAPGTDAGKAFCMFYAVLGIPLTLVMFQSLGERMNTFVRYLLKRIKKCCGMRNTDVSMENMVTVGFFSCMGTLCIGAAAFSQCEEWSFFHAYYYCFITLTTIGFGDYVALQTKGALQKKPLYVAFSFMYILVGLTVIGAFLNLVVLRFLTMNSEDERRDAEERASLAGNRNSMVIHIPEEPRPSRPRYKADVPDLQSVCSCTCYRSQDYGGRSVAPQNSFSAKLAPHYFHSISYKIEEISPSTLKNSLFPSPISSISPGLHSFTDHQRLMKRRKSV
hERG rescue: shields human hERG channel from block by proarrhythmic agents; AID 1511; CHO-hERG, FluxOR thallium flux, dofetilide IC70 present; 310,000 compounds, 0.51% hits; activation (rescue from dofetilide block), less the hit threshold, % at 10 µM;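 active = activation above the mean of controls blocked by dofetilide plus 5 SD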;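 also: thallium influx through hERG after potassium depolarization seen as dye fluorescence rise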
KCNQ1 block val: reconfirmed blocker of the human KCNQ1 potassium channel | shares compounds with KCNQ1 inh | KCNQ1 cell line, FluxOR thallium flux fluorescence | inhibition, % at 10 µM | 1,600 compounds, 93% hits | AID 588353;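 active = primary screen active, with duplicate mean exceeding buffer control mean plus 3 SD of buffer wells, cut at about 28% in these data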;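 also: 0% = buffer control ratio and 100% = XE991 inhibitor control ratio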
CHO Tl flux: KCNQ1 inhibitor counter-screen hit in parental CHO cells. shares compounds with KCNQ1 inh. parental CHO-K1, FluxOR thallium flux fluorescence ratio; stronger effect = lower value; zero means no signal rise above baseline. fluorescence ratio (Tl flux) at 10 µM. 1,600 compounds, 21% hits;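 active = mean of duplicate thallium-flux fluorescence ratios in parental host cells more than 5 SD below the buffer control mean, cut at about 0.38 in these data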;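 also: ratio is peak minus minimum fluorescence divided by baseline fluorescence; actives read low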
KCNQ1 ephys val: confirmation of human KCNQ1 potassium channel inhibitors by electrophysiology | AID 624120 | calls only at 10 µM | 490 compounds, 20% hits | shares compounds with KCNQ1 inh | KCNQ1-CHO cells, automated patch clamp current;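 active = KCNQ1 current drop exceeding 3 SD of negative control wells, seen in both duplicate runs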;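 also: steady state current during a 2 s step from -80 to +40 mV; negative values mean current inhibition and positive values mean potentiation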
KCNQ2 spec: selectivity of KCNQ1 inhibitors: inhibition of rat KCNQ2 channel; shares compounds with KCNQ1 inh; KCNQ2 cells, FluxOR thallium flux fluorescence; inhibition, % at 10 µM; 1,600 compounds, 71% hits; AID 651746;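 active = mean percent inhibition of the KCNQ2 thallium signal more than 5 SD above the buffer-only control wells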;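 also: KCNQ2 expressed in CHO cells; 0% = buffer control wells and 100% = XE-991 inhibitor control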
KCNQ1-KCNE1 inh: KCNQ1 inhibitor that also blocks human KCNQ1/KCNE1 channel; shares compounds with KCNQ1 inh; KCNQ1/KCNE1 cells, FluxOR thallium flux fluorescence; inhibition, % at 10 µM; 1,600 compounds, 77% hits;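 active = mean percent inhibition of duplicate wells above the buffer-only control mean plus 3 SD of those controls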;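 also: 0% = buffer only wells and 100% = XE-991 inhibitor control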
An asterisk follows results filed as active; i = inactive; · = not tested or not shown; + = active, no number. Sampled rows, rich in hits. Any-hit rate of the full collection: about 3.8%.

SMILES	KCNK3 block	Kir21 inh	KCNQ1 act	KCNQ1 inh	KCNK9 block	hERG rescue	KCNQ1 block val	CHO Tl flux	KCNQ2 spec	KCNQ1-KCNE1 inh	others
CC(C)CC(O)(c1ccccc1)C(CN1CCOCC1)c1ccccc1 (stereo not given)	i	0.93	i	i	i	-5.7	·	·	·	·
CC(=O)Cc1nsc(NC(=O)c2ccccc2)n1	i	-0.41	i	i	i	-6.8	·	·	·	·
CC(Sc1ccc(S(=O)(=O)N2CCCCCC2)cn1)C(N)=O (stereo not given)	i	·	·	·	·	·	·	·	·	·
S=C(NCCc1ccccc1)Nc1ccc(Cl)cc1Cl	i	-1.32	i	7*	i	-6.6	33.5*	0.491	i	i
CSc1ccc(Cl)c(C(=O)OCC(=O)N(C)CCC#N)c1	i	-1.45	i	i	i	-8.8	·	·	·	·
COc1cc(NC(=O)c2ccc(C(=O)c3ccccc3)cc2)cc(OC)c1OC	i	0.94	i	i	i	-4.9	·	·	·	·
CC1CCN(C(=O)c2cc3nc(-c4ccccc4)cc(-c4ccccc4)n3n2)CC1	i	-0.38	i	6*	i	-14.5	112.5*	0.438	107.7%*	182.5%*	KCNQ1 ephys val=i
c1cncc(CNc2nc(-c3cccnc3)nc3ccccc23)c1	i	-1.28	i	i	i	-13.9	·	·	·	·
Cc1ccc(-c2cc(-c3ccccc3)c(C#N)c(N)n2)o1	i	0.06	i	6*	i	-11.3	33.5*	0.433	i	48.0%*
NC(=O)COC(=O)c1oc2ccccc2c1CSc1ccc(Cl)cc1	i	0.03	i	i	i	-9.8	·	·	·	·
CCOc1ncccc1C(=O)OCC(=O)NC(=O)NC(C)C	i	-2.47	i	8*	i	-11.8	0.0	0.507	i	i
COc1ccc(OC)c(/C=N/NC(=S)NCCc2ccccc2)c1	i	0.73	i	i	i	-8.6	·	·	·	·
NC(=O)c1ccccc1NC(=O)CN1CCOCC1	i	-1.78	i	i	i	-9.7	·	·	·	·
CCC(C)c1ccc(NC(=O)c2c([N+](=O)[O-])cnn2CC)cc1 (stereo not given)	i	-0.32	i	i	i	-12.7	·	·	·	·
Cc1ccc(S(=O)(=O)N2CCC(=O)N(CCOCc3cccc(F)c3)CC2)cc1	i	1.11	i	i	i	-10.1	·	·	·	·
CCCCOc1cccc(C2C(C(=O)c3ccc(C)o3)=C(O)C(=O)N2c2nnc(C)s2)c1 (stereo not given)	i	-4.38	i	9*	i	-11.8	146.5*	0.345*	104.7%*	i
O=C1c2ccccc2CC1(Cc1ccccc1)Cc1ccccc1	i	0.11	i	9*	i	-9.7	123.5*	0.329*	114.0%*	164.5%*
FC(F)(F)c1cc(-c2ccco2)nc(N2CCN(Cc3ccccc3)CC2)n1	i	0.76	i	8*	i	-10.5	82.0*	0.421	75.0%*	105.5%*
Cc1cccc(Cn2c(C(C)(C)C)cc3cccnc32)c1	i	-5.12*	i	8*	i	-9.9	64.0*	0.45	67.0%*	i
Cc1cnn2c(C3CC3)ccnc12	i	0.67	i	i	i	-8.2	·	·	·	·
COc1ccc(CNC2CCCc3ccccc32)cc1OC (stereo not given)	i	0.25	i	i	i	-11.2	·	·	·	·
COc1ccc(-c2nc(C#N)c(NC(C)C)o2)cc1	i	0.75	i	i	i	-0.5	·	·	·	·
Cc1ccccc1OCCCCc1c(C)n[nH]c1C	i	-1.94	i	7*	i	-11.7	109.0*	0.439	97.0%*	80.5%*	KCNQ1 ephys val=i
O=C(COc1ccc(Cl)cc1)N(Cc1ccccc1)c1nc(-c2ccccc2)cs1	i	-2.41	i	i	i	-13.3	·	·	·	·
CN(C(=O)CN1CCN(c2cnn(-c3ccccc3)c(=O)c2Cl)CC1)C1CCS(=O)(=O)C1 (stereo not given)	i	·	·	·	·	·	·	·	·	·
SMILES	KCNK3 block	Kir21 inh	KCNQ1 act	KCNQ1 inh	KCNK9 block	hERG rescue	KCNQ1 block val	CHO Tl flux	KCNQ2 spec	KCNQ1-KCNE1 inh	others
COc1ccccc1-c1cnn2c(NCCc3ccccc3)cc(C)nc12	i	-0.69	i	7*	i	-8.9	66.5*	0.407	75.0%*	119.0%*
COc1ccc(Cl)cc1N1C(=O)CN(Cc2cc(OC)c(OC)c(OC)c2)C1=S	i	1.34	i	i	i	-2.3	·	·	·	·
CC(C)c1ccc(NC(=O)c2cc(S(=O)(=O)NCC3COc4ccccc4O3)ccc2F)cc1 (stereo not given)	i	0.33	i	7*	i	-5.8	95.0*	0.466	116.3%*	159.0%*	KCNQ1 ephys val=i
CC(=O)OCC(=O)C1CCC2C3CC=C4CC(O)CCC4(C)C3CCC12C (stereo not given)	i	·	·	·	·	·	·	·	·	·
CCc1cc(C(=O)N2CCN(C(=O)c3ccccc3)CC2)sc1C	i	·	·	·	·	·	·	·	·	·
COc1cc(NC(=O)c2ccno2)cc(C(=O)Nc2cccc(C(F)(F)F)c2)c1	i	1.24	i	9*	i	-17.0	110.5*	0.351*	99.7%*	163.0%*
Cc1ccc(C2(CCNS(=O)(=O)c3ccc(C)cc3)CCOC(C(C)C)C2)cc1 (stereo not given)	i	-0.37	i	8*	i	-11.6	94.0*	0.424	83.3%*	98.0%*	KCNQ1 ephys val=i
CCOc1nc(Nc2ccc(F)cc2)nc(N2CCN(c3ccc(OC)cc3)CC2)n1	i	-0.29	i	i	i	-8.8	·	·	·	·
CCCc1nc(C(C)(C)O)c(C(=O)O)n1Cc1ccc(-c2ccccc2-c2nn[nH]n2)cc1	·	2.29	i	i	i	-3.9	·	·	·	·
O=C(O)C1CC=CCC1C(=O)Nc1ccc2c(c1)CCC2 (stereo not given)	i	0.11	i	6*	i	-6.7	0.0	0.505	i	i
